Test results: ChEMBL document CHEMBL1287727, “Structure and biological evaluation of novel cytotoxic sterol glycosides from the marine red alga Peyssonnelia sp” (Bioorg Med Chem, 2010)
In brackets after ≈: the same amount, converted by molar mass. Activity calls are given as the source filed them. No cut-off for these calls is given here.

Tests used:
DU-145 = test: Cytotoxicity against human DU145 cells after 72 hrs by MTS assay; assay type: functional, cell-based; details: DU-145, 72 h
DU-4475 = test: Cytotoxicity against human DU4475 cells after 72 hrs by MTS assay; assay type: functional, cell-based; details: DU-4475, 72 h
MDA-MB-468 = test: Cytotoxicity against human MDA-MB-468 cells after 72 hrs by MTS assay; assay type: functional, cell-based; details: MDA-MB-468, 72 h
MDA-MB-231 = test: Cytotoxicity against human MDA-MB-231 cells after 72 hrs by MTS assay; assay type: functional, cell-based; details: MDA-MB-231, 72 h
[1] = Cytotoxicity against human LNCaP-FGC cells after 72 hrs by MTS assay; assay type: functional, cell-based; details: LNCaP-Clone-FGC
PC-3 = test: Cytotoxicity against human PC3 cells after 72 hrs by MTS assay; assay type: functional, cell-based; details: PC-3, 72 h
HCT-116 = test: Cytotoxicity against human HCT116 cells after 72 hrs by MTS assay; assay type: functional, cell-based; details: HCT-116, 72 h
[2] = Cell cycle arrest in human A2780DDP cells at 10 uM after 48 hrs using propidium iodine staining by flow cytometry; assay type: functional, cell-based
Procedure, shortened: (§1)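 A2780/DDP-S ovarian cancer cells were treated at 1.0, 3.0 and 10 µM for 24 or 48 h. DNA was stained with propidium iodide and cell-cycle distribution was analysed by flow cytometry.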

Homo sapiens [3] = organism: Homo sapiens; test: Induction of apoptosis in human A2780DDP cells assessed as PARP cleavage at 10 uM after 48 hrs by flow cytometry; assay type: functional, cell-based
BT-549 = test: Cytotoxicity against human BT549 cells after 72 hrs by MTS assay; assay type: functional, cell-based; details: BT-549, 72 h
Candida albicans = test: Antifungal activity against amphotericin-resistant Candida albicans ATCC 90873; assay type: functional
Plasmodium falciparum = test: Antimalarial activity against Plasmodium falciparum; assay type: functional, organism-based
Procedure, shortened: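 Parasite proliferation was read out with a SYBR Green-based assay.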

[4] = Cell cycle arrest in human A2780DDP cells at 10 uM after 24 hrs using propidium iodine staining by flow cytometry; assay type: functional, cell-based; procedure, shortened: as §1
[5] = Cytotoxicity against human A2780DDP cells after 72 hrs by MTS assay; assay type: functional, cell-based
A549 = test: Cytotoxicity against human A549 cells after 72 hrs by MTS assay; assay type: functional, cell-based; details: A549, 72 h
CCRF-CEM = test: Cytotoxicity against human CCRF-CEM cells after 72 hrs by MTS assay; assay type: functional, cell-based
Homo sapiens [6] = organism: Homo sapiens; test: Induction of apoptosis in human A2780DDP cells assessed as PARP cleavage at 10 uM after 24 hrs by flow cytometry; assay type: functional, cell-based
Procedure, shortened: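 A2780/DDP-S ovarian cancer cells were exposed at 1.0, 3.0 and 10 µM for 24 or 48 h. Apoptosis was scored by flow cytometry as the presence of cleaved PARP, a marker of caspase activation.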

[7] = test system: Mycobacterium tuberculosis; test: Antimicrobial activity against Mycobacterium tuberculosis H37Rv by microplate alamar blue assay; assay type: functional, organism-based
Procedure, shortened: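 M. tuberculosis H37Rv (ATCC 27294) tested by microplate alamar blue assay.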

Enterococcus faecium = test: Antibacterial activity against vancomycin-resistant Enterococcus faecium ATCC 700221; assay type: functional
Staphylococcus aureus = test: Antibacterial activity against methicillin-resistant Staphylococcus aureus ATCC 33591; assay type: functional

SMILES	IC50 (DU-145) [µM]	IC50 (DU-4475) [µM]	IC50 (MDA-MB-468) [µM]	IC50 (MDA-MB-231) [µM]	IC50 [1] [µM]	IC50 (PC-3) [µM]	IC50 (HCT-116) [µM]	Activity [2]	Activity (Homo sapiens [3])	IC50 (BT-549) [µM]	MIC (Candida albicans) [µg/mL]	IC50 (Plasmodium falciparum) [µM]	Activity [4]	IC50 [5] [µM]	IC50 (A549) [µM]	IC50 (CCRF-CEM) [µM]	Activity (Homo sapiens [6])	IC50 [7] [µM]	Activity (Enterococcus faecium) [µg/mL]	Activity (Staphylococcus aureus) [µg/mL]
CC(C)CCC[C@@H](C)[C@H]1CC[C@H]2[C@@H]3CCC4=C[C@@H](O)CC[C@]4(C)[C@H]3CC[C@]12C	> 25	> 25	> 25	> 25	> 25	> 25	> 25	–	–	–	–	–	–	–	–	–	–	–	–	–
CC(C)CCC[C@@H](C)[C@H]1CC[C@H]2[C@@H]3CCC4=CC(=O)CC[C@]4(CO[C@@H]4O[C@H](CO)[C@@H](O)[C@H](O)[C@H]4O)[C@H]3CC[C@]12C	1.31	1.29	0.86	1.27	3.4	3.44	3.13	inactive	inactive	1.26	25 (≈ 44.4 µM)	> 40	inactive	1.39	0.93	1.97	inactive	> 40	6.3	–
CC(=O)N[C@H]1[C@H](OC[C@]23CCC(=O)C=C2CC[C@@H]2[C@@H]3CC[C@]3(C)[C@@H]([C@H](C)CCCC(C)C)CC[C@@H]23)O[C@H](CO)[C@@H](O)[C@@H]1O	1.35	2.44	0.71	1.01	1.48	2.4	2.23	inactive	inactive	1.24	25 (≈ 41.4 µM)	> 40	inactive	1.35	0.97	1.45	–	> 40	12.5	3.1
CC(C)CCC[C@@H](C)[C@H]1CC[C@H]2[C@@H]3CCC4=CC(=O)CC[C@]4(CO)[C@H]3CC[C@]12C	5.05	1	3.99	22.3	15.6	1.96	20.9	–	–	–	–	–	–	–	–	–	–	–	–	–
CC(C)CCC[C@@H](C)[C@H]1CC[C@H]2[C@@H]3CCC4=CC(=O)CC[C@]4(C)[C@H]3CC[C@]12C [4-CHOLESTEN 3-ONE]	20.3	6.74	6.09	13.5	5.96	> 25	9.58	–	–	–	–	–	–	–	–	–	–	–	–	–
CC(=O)N[C@H]1[C@H](OC[C@]23CC[C@H](O)C=C2CC[C@@H]2[C@@H]3CC[C@]3(C)[C@@H]([C@H](C)CCCC(C)C)CC[C@@H]23)O[C@H](CO)[C@@H](O)[C@@H]1O	> 25	6.12	7.13	10.2	21.4	9.61	> 25	–	–	10.1	–	–	–	8.98	> 25	10.7	–	–	–	–
CC(C)CCC[C@@H](C)[C@H]1CC[C@H]2[C@@H]3CCC4=C[C@@H](O)CC[C@]4(CO[C@@H]4O[C@H](CO)[C@@H](O)[C@H](O)[C@H]4O)[C@H]3CC[C@]12C	> 25	6.09	6.69	16.9	24.2	> 25	> 25	–	–	11.9	–	–	–	> 25	> 25	9.82	–	–	–	–
